Values after ≈ are worked out from the molar mass of the structure shown.
How the values were obtained:
Type in all cases: functional
Prevotella intermedia [1] = experiment: Antimicrobial activity against Prevotella intermedia
[2] = tested on: Staphylococcus epidermidis; experiment: Bactericidal activity against methicillin-susceptible coagulase-negative Staphylococcus epidermidis after 24 hrs by plate counting method
Method in brief: (§1)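 Clinical staphylococcal isolates from patient body fluids, blood, genital secretions, pus or sputum; species by conventional methods or Vitek. Twofold dilutions in Mueller-Hinton broth, inoculum 5 × 10^5 CFU/ml, 37°C aerobic 24 h (CLSI M7-A6 microdilution). About 100 μl from each well without visible growth spread on MHA; 37°C 24 h. MBC = lowest concentration giving no growth on agar.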

Staphylococcus simulans [3] = experiment: Bactericidal activity against methicillin-resistant coagulase-negative Staphylococcus simulans after 24 hrs by plate counting method; method in brief: as §1
[4] = tested on: Staphylococcus haemolyticus; experiment: Antimicrobial activity against methicillin-resistant coagulase-negative Staphylococcus haemolyticus after 24 hrs by broth microdilution method
Method in brief: (§2)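 Clinical isolates came from blood, body fluids, genital secretions, pus or sputum, identified conventionally or by Vitek. MICs were run by CLSI M7-A6 broth microdilution in Mueller-Hinton broth with 5 × 10^5 CFU/ml inoculum. Agents were twofold serially diluted, starting from 10% DMSO. Drug-free and uninoculated controls were included. Plates were incubated aerobically at 37°C for 24 h; MIC is the lowest concentration giving no visible growth.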

Staphylococcus hominis [5] = experiment: Bactericidal activity against methicillin-susceptible coagulase-negative Staphylococcus hominis after 24 hrs by plate counting method; method in brief: as §1
Staphylococcus simulans [6] = experiment: Antimicrobial activity against methicillin-susceptible coagulase-negative Staphylococcus simulans after 24 hrs by broth microdilution method; method in brief: as §2
Hoylesella loescheii [7] = experiment: Bactericidal activity against Prevotella loescheii
Staphylococcus aureus [8] = experiment: Bactericidal activity against methicillin-susceptible Staphylococcus aureus after 24 hrs by plate counting method; method in brief: as §1
Staphylococcus simulans [9] = experiment: Bactericidal activity against methicillin-susceptible coagulase-negative Staphylococcus simulans after 24 hrs by plate counting method; method in brief: as §1
Staphylococcus hominis [10] = experiment: Antimicrobial activity against methicillin-susceptible coagulase-negative Staphylococcus hominis after 24 hrs by broth microdilution method; method in brief: as §2
Staphylococcus hominis [11] = experiment: Bactericidal activity against methicillin-resistant coagulase-negative Staphylococcus hominis after 24 hrs by plate counting method
Mammaliicoccus sciuri [12] = experiment: Antimicrobial activity against methicillin-susceptible coagulase-negative Staphylococcus sciuri after 24 hrs by broth microdilution method; method in brief: as §2
Streptococcus mutans [13] = experiment: Antimicrobial activity against Streptococcus mutans
[14] = tested on: Staphylococcus haemolyticus; experiment: Antimicrobial activity against methicillin-susceptible coagulase-negative Staphylococcus haemolyticus after 24 hrs by broth microdilution method; method in brief: as §2
Mammaliicoccus sciuri [15] = experiment: Antimicrobial activity against methicillin-resistant coagulase-negative Staphylococcus sciuri after 24 hrs by broth microdilution method; method in brief: as §2
Porphyromonas gingivalis [16] = experiment: Antimicrobial activity against Porphyromonas gingivalis
Staphylococcus hominis [17] = experiment: Antimicrobial activity against methicillin-resistant coagulase-negative Staphylococcus hominis after 24 hrs by broth microdilution method; method in brief: as §2
Prevotella intermedia [18] = experiment: Bactericidal activity against Prevotella intermedia
Mammaliicoccus sciuri [19] = experiment: Bactericidal activity against methicillin-resistant coagulase-negative Staphylococcus sciuri after 24 hrs by plate counting method; method in brief: as §1
[20] = tested on: Staphylococcus haemolyticus; experiment: Bactericidal activity against methicillin-susceptible coagulase-negative Staphylococcus haemolyticus after 24 hrs by plate counting method; method in brief: as §1
[21] = tested on: Staphylococcus epidermidis; experiment: Bactericidal activity against methicillin-resistant coagulase-negative Staphylococcus epidermidis after 24 hrs by plate counting method
Staphylococcus simulans [22] = experiment: Antimicrobial activity against methicillin-resistant coagulase-negative Staphylococcus simulans after 24 hrs by broth microdilution method; method in brief: as §2
Cutibacterium acnes [23] = experiment: Bactericidal activity against Propionibacterium acnes
Streptococcus mutans [24] = experiment: Bactericidal activity against Streptococcus mutans
Porphyromonas gingivalis [25] = experiment: Bactericidal activity against Porphyromonas gingivalis
Staphylococcus aureus [26] = experiment: Antimicrobial activity against methicillin-resistant Staphylococcus aureus after 24 hrs by broth microdilution method; method in brief: as §2
Staphylococcus aureus [27] = experiment: Bactericidal activity against methicillin-resistant Staphylococcus aureus after 24 hrs by plate counting method; settings: Staphylococcus aureus, 24 h
[28] = tested on: Staphylococcus epidermidis; experiment: Antimicrobial activity against methicillin-resistant coagulase-negative Staphylococcus epidermidis after 24 hrs by broth microdilution method; method in brief: as §2
Mammaliicoccus sciuri [29] = experiment: Bactericidal activity against methicillin-susceptible coagulase-negative Staphylococcus sciuri after 24 hrs by plate counting method; method in brief: as §1
[30] = tested on: Staphylococcus haemolyticus; experiment: Bactericidal activity against methicillin-resistant coagulase-negative Staphylococcus haemolyticus after 24 hrs by plate counting method
Staphylococcus aureus [31] = experiment: Antimicrobial activity against methicillin-susceptible Staphylococcus aureus after 24 hrs by broth microdilution method; method in brief: as §2
Hoylesella loescheii [32] = experiment: Antimicrobial activity against Prevotella loescheii
Cutibacterium acnes [33] = experiment: Antimicrobial activity against Propionibacterium acnes
[34] = tested on: Staphylococcus epidermidis; experiment: Antimicrobial activity against methicillin-susceptible coagulase-negative Staphylococcus epidermidis after 24 hrs by broth microdilution method; method in brief: as §2
[35] = Staphylococcus epidermidis, 24 h
[36] = Staphylococcus haemolyticus, 24 h

Work on `COc1cc(O)c(C(=O)[C@@H]2[C@H](CC=C(C)C)C(C)=CC[C@H]2c2ccccc2)c(O)c1` [PANDURATIN A] yielded an MIC (Prevotella intermedia [1]) of 2 µg/mL (≈ 4.92 µM), an MBC50 [2] of 1 µg/mL (≈ 2.46 µM) and an MBC90 [2] of 4 µg/mL (≈ 9.84 µM). The MBC [2, 35] was 0.125 µg/mL (≈ 0.307 µM), the MBC50 (Staphylococcus simulans [3]) was 2 µg/mL (≈ 4.92 µM) and the MBC (Staphylococcus simulans [3]; Staphylococcus simulans, 24 h) was 1 µg/mL (≈ 2.46 µM). It also gave an MIC50 [4] of 0.25 µg/mL (≈ 0.615 µM), an MIC90 [4] of 1 µg/mL (≈ 2.46 µM) and an MBC50 (Staphylococcus hominis [5]) of 1 µg/mL (≈ 2.46 µM). For the same molecule, the MBC90 (Staphylococcus hominis [5]) was 4 µg/mL (≈ 9.84 µM), the MBC (Staphylococcus hominis [5]; Staphylococcus hominis, 24 h) was 0.125 µg/mL (≈ 0.307 µM) and the MIC50 (Staphylococcus simulans [6]) was 0.5 µg/mL (≈ 1.23 µM). It also gave an MIC90 (Staphylococcus simulans [6]) of 1 µg/mL (≈ 2.46 µM), an MBC (Hoylesella loescheii [7]) of 8 µg/mL (≈ 19.7 µM) and an MBC50 (Staphylococcus aureus [8]) of 2 µg/mL (≈ 4.92 µM). The MBC90 (Staphylococcus aureus [8]) was 4 µg/mL (≈ 9.84 µM), the MBC (Staphylococcus aureus [8]; Staphylococcus aureus, 24 h) was 1 µg/mL (≈ 2.46 µM) and the MBC50 (Staphylococcus simulans [9]) was 1 µg/mL (≈ 2.46 µM). For the same molecule, the MBC90 (Staphylococcus simulans [9]) was 4 µg/mL (≈ 9.84 µM), the MBC (Staphylococcus simulans [9]; Staphylococcus simulans, 24 h) was 0.125 µg/mL (≈ 0.307 µM) and the MIC50 (Staphylococcus hominis [10]) was 0.5 µg/mL (≈ 1.23 µM). The MIC90 (Staphylococcus hominis [10]) was 1 µg/mL (≈ 2.46 µM), the MBC50 (Staphylococcus hominis [11]) was 2 µg/mL (≈ 4.92 µM) and the MBC (Staphylococcus hominis [11]; Staphylococcus hominis, 24 h) was 1 µg/mL (≈ 2.46 µM). The MIC50 (Mammaliicoccus sciuri [12]) was 0.5 µg/mL (≈ 1.23 µM), the MIC90 (Mammaliicoccus sciuri [12]) was 1 µg/mL (≈ 2.46 µM) and the MIC (Streptococcus mutans [13]) was 4 µg/mL (≈ 9.84 µM). For the same molecule, the MIC50 [14] was 0.5 µg/mL (≈ 1.23 µM), the MIC90 [14] was 1 µg/mL (≈ 2.46 µM) and the MIC50 (Mammaliicoccus sciuri [15]) was 0.25 µg/mL (≈ 0.615 µM). It also gave an MIC90 (Mammaliicoccus sciuri [15]) of 1 µg/mL (≈ 2.46 µM), an MIC (Porphyromonas gingivalis [16]) of 4 µg/mL (≈ 9.84 µM) and an MIC50 (Staphylococcus hominis [17]) of 0.25 µg/mL (≈ 0.615 µM). It also gave an MIC90 (Staphylococcus hominis [17]) of 1 µg/mL (≈ 2.46 µM), an MBC (Prevotella intermedia [18]) of 4 µg/mL (≈ 9.84 µM) and an MBC50 (Mammaliicoccus sciuri [19]) of 2 µg/mL (≈ 4.92 µM). For the same molecule, the MBC (Mammaliicoccus sciuri [19]; Mammaliicoccus sciuri, 24 h) was 1 µg/mL (≈ 2.46 µM), the MBC50 [20] was 1 µg/mL (≈ 2.46 µM) and the MBC90 [20] was 4 µg/mL (≈ 9.84 µM). It also gave an MBC [20, 36] of 0.125 µg/mL (≈ 0.307 µM), an MBC50 [21] of 2 µg/mL (≈ 4.92 µM) and an MBC [21, 35] of 1 µg/mL (≈ 2.46 µM). For the same molecule, the MIC50 (Staphylococcus simulans [22]) was 0.25 µg/mL (≈ 0.615 µM), the MIC90 (Staphylococcus simulans [22]) was 1 µg/mL (≈ 2.46 µM) and the MBC (Cutibacterium acnes [23]) was 4 µg/mL (≈ 9.84 µM). The MBC (Streptococcus mutans [24]) was 8 µg/mL (≈ 19.7 µM), the MBC (Porphyromonas gingivalis [25]) was 8 µg/mL (≈ 19.7 µM) and the MIC (Staphylococcus aureus [26]) was 0.5 µg/mL (≈ 1.23 µM). The MIC50 (Staphylococcus aureus [26]) was 0.5 µg/mL (≈ 1.23 µM), the MIC90 (Staphylococcus aureus [26]) was 1 µg/mL (≈ 2.46 µM) and the MBC (Staphylococcus aureus [27]) was 2 µg/mL (≈ 4.92 µM). It also gave an MIC50 [28] of 0.25 µg/mL (≈ 0.615 µM), an MIC90 [28] of 1 µg/mL (≈ 2.46 µM) and an MBC50 (Mammaliicoccus sciuri [29]) of 1 µg/mL (≈ 2.46 µM). The MBC90 (Mammaliicoccus sciuri [29]) was 4 µg/mL (≈ 9.84 µM), the MBC (Mammaliicoccus sciuri [29]; Mammaliicoccus sciuri, 24 h) was 0.125 µg/mL (≈ 0.307 µM) and the MBC50 [30] was 2 µg/mL (≈ 4.92 µM). It also gave an MBC [30, 36] of 1 µg/mL (≈ 2.46 µM), an MIC (Staphylococcus aureus [31]) of 0.5 µg/mL (≈ 1.23 µM) and an MIC50 (Staphylococcus aureus [31]) of 0.5 µg/mL (≈ 1.23 µM). The MIC90 (Staphylococcus aureus [31]) was 1 µg/mL (≈ 2.46 µM), the MIC (Hoylesella loescheii [32]) was 4 µg/mL (≈ 9.84 µM) and the MIC (Cutibacterium acnes [33]) was 2 µg/mL (≈ 4.92 µM). It also gave an MIC50 [34] of 0.5 µg/mL (≈ 1.23 µM) and an MIC90 [34] of 1 µg/mL (≈ 2.46 µM).
